Measurements taken from ChEMBL document CHEMBL3525976, “An unusual metabolic pathway of sipoglitazar, a novel antidiabetic agent: cytochrome P450-catalyzed oxidation of sipoglitazar acyl glucuronide” (Drug Metab Dispos, 2012).

What was measured:
[1] = Drug metabolism in human hepatic microsomes assessed as formation of beta-1-O-acyl glucuronide conjugate of sipoglitazar at 100 uM after 4 hrs by HPLC analysis in presence of UDPGA; format: ADME, Liver, Microsome
Outline: (§1)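 Preparative glucuronidation: [14C]sipoglitazar 100 μmol/L with human liver microsomes (2 mg protein/mL) and UDPGA 5 mmol/L, 37°C, 4 h. Supernatant concentrated under nitrogen, then separated by radio-HPLC on ODS columns at 40°C or 4°C with acetonitrile/water/TFA gradient to resolve the glucuronide isomers.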

[2] = Drug metabolism in human hepatic microsomes assessed as formation of alpha-2-O-acyl glucuronide conjugate of sipoglitazar at 100 uM after 4 hrs by HPLC analysis in presence of UDPGA; format: ADME, Liver, Microsome; outline: as §1
[3] = Drug metabolism in human hepatic microsomes assessed as formation of 3-(3-hydroxy-1-{4-[(2-phenyl-1,3-thiazol-4-yl)methoxy]benzyl}-1H-pyrazol-4-yl)propanoic acid at 10 uM after 30 mins by LC-MS and LC-MS/MS analysis in presence of gemfibrozil, NADPH and UDPGA; format: ADME, Liver, Microsome; conditions: 0.5 h
Outline: (§2)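 Human liver microsomes (0.5 mg protein/mL), 10 μmol/L [14C]sipoglitazar, 5 mmol/L MgCl2, alamethicin 50 μg/mL and UDPGA 5 mmol/L, with or without NADPH-generating system. Gemfibrozil added at 0, 10, 30, 100 or 300 μmol/L final, in 50 mmol/L KPB pH 7.4. Incubated 37°C, 30 min. Acetonitrile quench, then radio-HPLC.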

[4] = Drug metabolism in human hepatic microsomes assessed as formation of 3-[3-ethoxy-1-(4-hydroxybenzyl)-1H-pyrazol-4-yl]propanoic acid] at 10 uM after 30 mins by LC-MS and LC-MS/MS analysis in presence of gemfibrozil, NADPH and UDPGA; format: ADME, Liver, Microsome; conditions: 0.5 h; outline: as §2
[5] = Drug metabolism in human hepatic microsomes assessed as elimination of compound at 10 uM after 30 mins by LC-MS and LC-MS/MS analysis in presence of gemfibrozil, NADPH and UDPGA; format: ADME, Liver, Microsome; conditions: 0.5 h; outline: as §2
[6] = Drug metabolism in human hepatic microsomes assessed as beta-1-O-acyl glucuronide conjugate of sipoglitazar formation at 10 uM after 30 mins by LC-MS and LC-MS/MS analysis in presence of gemfibrozil and UDPGA; format: ADME, Liver, Microsome; conditions: 0.5 h; outline: as §2
[7] = Drug metabolism in human hepatic microsomes assessed as elimination of compound at 10 uM after 30 mins by LC-MS and LC-MS/MS analysis in presence of gemfibrozil and UDPGA; format: ADME, Liver, Microsome; conditions: 0.5 h; outline: as §2
[8] = Drug metabolism in cryopreserved primary human hepatocytes assessed as formation of 3-(3-hydroxy-1-{4-[(2-phenyl-1,3-thiazol-4-yl)methoxy]benzyl}-1H-pyrazol-4-yl)propanoic acid at 10 uM after 6 hrs by LC-MS and LC-MS/MS analysis; format: ADME, cell-based, Hepatocyte
Outline: (§3)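 Cryopreserved human hepatocytes suspended in DMEM at 3 x 10⁵ viable cells/well with 10 μmol/L [14C]sipoglitazar, 37°C, 6 h. Stopped with acetonitrile and centrifuged; supernatant run on radio-HPLC (ODS column, acetonitrile/water/TFA gradient). Metabolites expressed as % of total radioactivity. Means of duplicates.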

[9] = Drug metabolism in cryopreserved primary human hepatocytes assessed as formation of 3-[3-ethoxy-1-(4-hydroxybenzyl)-1H-pyrazol-4-yl]propanoic acid] at 10 uM after 6 hrs by LC-MS and LC-MS/MS analysis; format: ADME, cell-based, Hepatocyte; outline: as §3
[10] = Drug metabolism in human hepatic microsomes assessed as formation of 3-(3-hydroxy-1-{4-[(2-phenyl-1,3-thiazol-4-yl)methoxy]benzyl}-1H-pyrazol-4-yl)propanoic acid at 10 uM after 6 hrs by LC-MS and LC-MS/MS analysis in presence of NADPH and UDPGA; format: ADME, Liver, Microsome
[11] = Drug metabolism in human hepatic microsomes assessed as formation of 3-[3-ethoxy-1-(4-hydroxybenzyl)-1H-pyrazol-4-yl]propanoic acid] at 10 uM after 6 hrs by LC-MS and LC-MS/MS analysis in presence of NADPH and UDPGA; format: ADME, Liver, Microsome
[12] = Drug metabolism in human hepatic microsomes assessed as formation of 3-[3-ethoxy-1-(4-hydroxybenzyl)-1H-pyrazol-4-yl]propanoic acid] at 10 uM after 1 hr by LC-MS and LC-MS/MS analysis in presence of NADPH
[13] = Drug metabolism in human hepatic microsomes assessed as formation of 3-(3-hydroxy-1-{4-[(2-phenyl-1,3-thiazol-4-yl)methoxy]benzyl}-1H-pyrazol-4-yl)propanoic acid at 10 uM after 1 hr by LC-MS and LC-MS/MS analysis in presence of NADPH
[14] = Drug level in human hepatic microsomes treated with 10 uM of [14C]Sipoglitazar after 6 hrs by LC-MS and LC-MS/MS analysis in presence of NADPH; format: ADME, Liver
[15] = Drug level in human hepatic microsomes treated with 10 uM of [14C]Sipoglitazar after 6 hrs by LC-MS and LC-MS/MS analysis in presence of UDPGA; format: ADME, Liver
Hepatocyte = assay: Drug level in cryopreserved primary human hepatocytes treated with 10 uM of [14C]Sipoglitazar after 6 hrs by LC-MS and LC-MS/MS analysis; format: ADME, cell-based; outline: as §3
[16] = Drug level in human hepatic microsomes treated with 10 uM of [14C]Sipoglitazar after 6 hrs by LC-MS and LC-MS/MS analysis in presence of NADPH and UDPGA; format: ADME, Liver
[17] = Drug level in human hepatic microsomes treated with 100 uM of [14C]Sipoglitazar after 4 hrs by HPLC analysis in presence of UDPGA; format: ADME, Liver; outline: as §1
[18] = Chemical stability of the compound in acetate buffer at pH 4.4 at 10 uM up to 4 hrs; format: physicochemical; conditions: pH 4.4, 4 h
Outline: (§4)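 [14C]glucuronide isomer (G1 or G2) at 10 μmol/L final, incubated at 37°C in 50 mmol/L potassium phosphate buffer (pH 7.4), acetate buffer (pH 4.4), rat bile or human plasma. Samples taken at 0, 5, 30 min and 1, 2, 4 h (G1) or 0, 1, 2, 4 h (G2). Reaction stopped with equal-volume acetonitrile and centrifuged. Supernatant analysed by radio-HPLC. Each species reported as % of total radioactivity.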

[19] = Chemical stability of the compound in potassium phosphate buffer at pH 7.4 assessed as formation of sipoglitazar at 10 uM up to 4 hrs; format: physicochemical; conditions: pH 7.4, 4 h; outline: as §4
[20] = Stability of the compound in rat bile assessed as formation of sipoglitazar at 10 uM up to 4 hrs; format: ADME, tissue-based; outline: as §4
Plasma [21] = assay: Stability of the compound in human plasma assessed as formation of sipoglitazar at 10 uM up to 4 hrs; format: ADME, cell-free; outline: as §4
[22] = Drug metabolism in human hepatic microsomes assessed as formation of sipoglitazar at 10 uM after 10 mins by HPLC analysis in presence of NADPH; format: ADME, Liver, Microsome
Outline: (§5)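 Human liver microsomes (1 mg protein/mL), 10 μmol/L [14C]glucuronide isomer, 5 mmol/L MgCl2, with or without NADPH-generating system (5 mmol/L G6P, 0.5 mmol/L β-NADP+, 1.5 U/mL G6PDH) in 50 mmol/L KPB. Incubated 37°C, 10 min. Acetonitrile quench, then radio-HPLC.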

[23] = Chemical stability of the compound in potassium phosphate buffer at pH 7.4 assessed as formation of alpha-2-O-acyl glucuronide conjugate of sipoglitazar at 10 uM up to 4 hrs; format: physicochemical; conditions: pH 7.4, 4 h; outline: as §4
[24] = Stability of the compound in rat bile assessed as formation of alpha-2-O-acyl glucuronide conjugate of sipoglitazar at 10 uM up to 4 hrs; format: ADME, tissue-based; outline: as §4
Plasma [25] = assay: Stability of the compound in human plasma assessed as formation of alpha-2-O-acyl glucuronide conjugate of sipoglitazar at 10 uM up to 4 hrs; format: ADME, cell-free; outline: as §4
[26] = Drug metabolism in human hepatic microsomes assessed as formation of 3-(3-hydroxy-1-{4-[(2-phenyl-1,3-thiazol-4-yl)methoxy]benzyl}-1H-pyrazol-4-yl)propanoic acid at 10 uM after 10 mins by HPLC analysis in presence of NADPH; format: ADME, Liver, Microsome; outline: as §5
Cytochrome P450 2C8 = target: T1, Cytochrome P450 2C8 (Homo sapiens, UniProt P10632); assay: Drug metabolism in […] assessed as CYP2C8-mediated formation of 3-(3-hydroxy-1-{4-[(2-phenyl-1,3-thiazol-4-yl)methoxy]benzyl}-1H-pyrazol-4-yl)propanoic acid at 10 uM after 15 mins by HPLC analysis in presence of NADPH; conditions: 0.25 h
T1 sequence (P10632 whole entry): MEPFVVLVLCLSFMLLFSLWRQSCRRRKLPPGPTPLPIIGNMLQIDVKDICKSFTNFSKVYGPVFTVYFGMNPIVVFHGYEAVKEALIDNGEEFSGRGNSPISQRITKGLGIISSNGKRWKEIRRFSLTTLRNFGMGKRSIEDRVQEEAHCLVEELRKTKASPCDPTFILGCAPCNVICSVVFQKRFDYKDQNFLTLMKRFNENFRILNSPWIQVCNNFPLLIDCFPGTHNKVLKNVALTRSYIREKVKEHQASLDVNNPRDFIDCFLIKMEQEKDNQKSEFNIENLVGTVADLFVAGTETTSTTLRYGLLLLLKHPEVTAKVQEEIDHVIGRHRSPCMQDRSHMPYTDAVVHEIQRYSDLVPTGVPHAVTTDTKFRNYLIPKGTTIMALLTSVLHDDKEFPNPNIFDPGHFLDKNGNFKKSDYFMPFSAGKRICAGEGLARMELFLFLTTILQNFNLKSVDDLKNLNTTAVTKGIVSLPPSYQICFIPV
Outline: (§6)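 Recombinant CYP-expressing microsomes (80 pmol P450/mL) with 10 μmol/L [14C]glucuronide substrate, 5 mmol/L MgCl2 and NADPH-generating system (5 mmol/L glucose-6-phosphate, 0.5 mmol/L β-NADP+, 1.5 U/mL G6PDH) in 50 mmol/L KPB or Tris-HCl pH 7.4. Incubated 37°C, 15 min. Deethylated product quantified by radio-HPLC. Means of duplicates.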

Cytochrome P450 2B6 = target: T2, Cytochrome P450 2B6 (Homo sapiens, UniProt P20813); assay: Drug metabolism in […] assessed as CYP2B6-mediated formation of 3-(3-hydroxy-1-{4-[(2-phenyl-1,3-thiazol-4-yl)methoxy]benzyl}-1H-pyrazol-4-yl)propanoic acid at 10 uM after 15 mins by HPLC analysis in presence of NADPH; conditions: 0.25 h; outline: as §6
T2 sequence (P20813 whole entry): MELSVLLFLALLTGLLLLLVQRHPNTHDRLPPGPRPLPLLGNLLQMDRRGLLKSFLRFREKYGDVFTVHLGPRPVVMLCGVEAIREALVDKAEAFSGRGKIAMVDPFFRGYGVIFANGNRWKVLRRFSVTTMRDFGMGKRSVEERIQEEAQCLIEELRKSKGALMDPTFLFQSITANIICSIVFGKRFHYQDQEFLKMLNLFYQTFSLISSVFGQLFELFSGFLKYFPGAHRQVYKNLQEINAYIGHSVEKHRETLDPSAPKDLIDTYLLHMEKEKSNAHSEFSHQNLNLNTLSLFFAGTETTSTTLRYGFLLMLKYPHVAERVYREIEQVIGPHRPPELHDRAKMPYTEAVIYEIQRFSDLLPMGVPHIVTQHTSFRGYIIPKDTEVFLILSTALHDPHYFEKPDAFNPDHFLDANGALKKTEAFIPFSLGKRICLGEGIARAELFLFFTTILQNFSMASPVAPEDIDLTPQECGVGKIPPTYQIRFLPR

Cytochrome P450 2E1 = Cytochrome P450 2E1 (Homo sapiens, UniProt P05181); assay: Drug metabolism in […] assessed as CYP2E1-mediated formation of 3-(3-hydroxy-1-{4-[(2-phenyl-1,3-thiazol-4-yl)methoxy]benzyl}-1H-pyrazol-4-yl)propanoic acid at 10 uM after 15 mins by HPLC analysis in presence of NADPH; conditions: 0.25 h; outline: as §6
Sequence of Cytochrome P450 2E1 (P05181 whole entry): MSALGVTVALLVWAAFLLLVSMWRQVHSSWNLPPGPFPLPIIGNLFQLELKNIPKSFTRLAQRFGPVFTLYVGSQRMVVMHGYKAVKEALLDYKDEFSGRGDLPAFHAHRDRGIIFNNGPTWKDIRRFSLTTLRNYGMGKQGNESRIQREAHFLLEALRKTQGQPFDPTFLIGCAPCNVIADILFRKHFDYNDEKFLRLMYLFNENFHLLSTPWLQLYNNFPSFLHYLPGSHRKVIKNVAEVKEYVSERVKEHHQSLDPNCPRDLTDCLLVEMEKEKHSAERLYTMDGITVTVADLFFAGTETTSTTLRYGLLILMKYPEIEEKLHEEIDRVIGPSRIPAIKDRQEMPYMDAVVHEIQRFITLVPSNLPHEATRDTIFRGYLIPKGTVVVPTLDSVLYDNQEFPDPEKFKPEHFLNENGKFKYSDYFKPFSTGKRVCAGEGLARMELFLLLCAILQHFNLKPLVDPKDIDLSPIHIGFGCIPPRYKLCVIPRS

SMILES | Drug metabolism [14] | Drug metabolism [15] | Drug metabolism (Hepatocyte) | Drug metabolism [16] | Drug metabolism [17] | Stability [18] | Stability [19] | Stability [20] | Stability (Plasma [21]) | Drug metabolism [22] | also measured
CCOc1nn(Cc2ccc(OCc3csc(-c4ccccc4)n3)cc2)cc1CCC(=O)O [SIPOGLITAZAR] |  |  |  |  |  |  |  |  |  |  | Drug metabolism [1]: metabolite_detected; Drug metabolism [2]: metabolite_detected; Drug metabolism [3]: metabolite_not_detected; Drug metabolism [4]: metabolite_not_detected; Drug metabolism [5]: metabolite_not_detected; Drug metabolism [6]: metabolite_not_detected; Drug metabolism [7]: metabolite_not_detected; Drug metabolism [8]: metabolite_detected; Drug metabolism [9]: metabolite_detected; Drug metabolism [10]: metabolite_detected; Drug metabolism [11]: metabolite_detected; Drug metabolism [12]: metabolite_detected; Drug metabolism [13]: metabolite_detected
CCOc1nn(Cc2ccc(O)cc2)cc1CCC(=O)O | metabolite_detected | metabolite_detected | metabolite_detected | metabolite_detected |  |  |  |  |  |  | 
CCOc1nn(Cc2ccc(OCc3csc(-c4ccccc4)n3)cc2)cc1CCC(=O)O[C@@H]1[C@@H](O)[C@H](O)[C@@H](C(=O)O)O[C@@H]1O |  |  |  |  | metabolite_detected | Stable | Unstable | Unstable | Unstable | metabolite_detected | 
CCOc1nn(Cc2ccc(OCc3csc(-c4ccccc4)n3)cc2)cc1CCC(=O)O[C@@H]1O[C@H](C(=O)O)[C@@H](O)[C@H](O)[C@H]1O |  |  |  |  | metabolite_detected | Stable | Unstable | Unstable | Unstable | metabolite_detected | Stability [23]: Unstable; Stability [24]: Unstable; Stability (Plasma [25]): Unstable; Drug metabolism [26]: metabolite_detected; Drug metabolism (Cytochrome P450 2C8): metabolite_detected; Drug metabolism (Cytochrome P450 2B6): metabolite_not_detected; Drug metabolism (Cytochrome P450 2E1): metabolite_not_detected
O=C(O)CCc1cn(Cc2ccc(OCc3csc(-c4ccccc4)n3)cc2)nc1O | metabolite_detected | metabolite_detected | metabolite_detected | metabolite_detected |  |  |  |  |  |  | 
